# Experimental data as given in ChEMBL document CHEMBL1126643, “Synthesis and evaluation of 2-pyridinone derivatives as HIV-1-specific reverse transcriptase inhibitors. 4. 3-[2-(Benzoxazol-2-yl)ethyl]-5-ethyl-6-methylpyridin-2(1H)-one and analogues” (J Med Chem, 1993).
# How the values were obtained:
# [1] = target: T1, Human immunodeficiency virus type 1 reverse transcriptase (Human immunodeficiency virus 1, UniProt Q72547); assay: Tested for inhibition against HIV-1 RT (used (poly)rC-(oligo)dG as the template)
# [2] = target: Human immunodeficiency virus type 1 reverse transcriptase (Human immunodeficiency virus 1) (UniProt Q72547); assay: Cell culture inhibitor concentration required to inhibit the spread of HIV-1 strain III B infection in MT-4 human T-lymphoid cells; assay type: functional, cell-based
# [3] = Percent unbound determined for whole normal human plasma; assay type: functional
# Outline: (§1)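 Compound from 1 mM DMSO stock added to pH 7.4 phosphate/NaCl buffer with human plasma (10-fold diluted plasma), initial compound 10 μM; triplicate aliquots centrifuged through filter tubes, filtrate analysed by HPLC.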
# [4] = Plasma equilibrium dissociation constant was determined; assay type: functional, cell-free, Homo sapiens; outline: as §1
# [5] = Half life was determined; assay type: ADME; conditions: 0.1 N HCl in 90% ethanol
# Outline: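 Acid hydrolysis: stock aliquot added to stirred ethanol/1 N HCl (8.9:1.0 mL) at 37 °C; aliquots withdrawn at intervals, quenched into pH 7.7 0.1 M MES buffer and analysed by HPLC.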
# [6] = target: T1, Human immunodeficiency virus type 1 reverse transcriptase; assay: Inhibition against HIV-1 RT (used (poly)rC-(oligo)dG as the template); not characterized
Structure (SMILES),IC50 [1] [nM],further results
CCc1cc(CCc2cc3ccccc3o2)c(O)nc1C,130,
CCc1cc(CCCc2nc3ccccc3o2)c(O)nc1C,16000,
CCc1cc(CCc2nc3c(F)ccc(F)c3o2)c(O)nc1C,14,IC95 [2]: 50 nM; Unbound [3]: 3%; Kd [4]: 18.2 µM
Cc1cc(CCc2nc3c(Cl)ccc(Cl)c3o2)c(=O)[nH]c1C,97,
CCc1cc([S+]([O-])Cc2nc3c(Cl)ccc(Cl)c3o2)c(O)nc1C (stereo not drawn),1400,
CCc1cc(OCc2nc3c(Cl)ccc(Cl)c3o2)c(O)nc1C,,IC95 [2]: 200 nM
CCc1cc(/C=C/c2nc3ccccc3o2)c(O)nc1C,5900,
CCc1cc(CCc2nc3c(Cl)cccc3o2)c(O)nc1C,62,IC95 [2]: 100 nM; Unbound [3]: 3%; Kd [4]: 17.6 µM
CCc1cc(CCc2ccc3ccccc3n2)c(O)nc1C,2450,
COCc1cc(CCc2nc3ccccc3o2)c(=O)[nH]c1C,2100,
CCc1cc(CCc2nc3cccc(Cl)c3o2)c(O)nc1C,39,IC95 [2]: 100 nM; Unbound [3]: 0.7%; Kd [4]: 4.16 µM
CCc1cc(CCc2nc3cccc(C)c3o2)c(=O)[nH]c1C,40,
Cc1[nH]c(=O)c(CCc2nc3ccccc3o2)cc1C(C)C,48,
CCc1cc(CCc2nc3ccc(F)cc3o2)c(O)nc1C,442,
CCc1cc(CCc2ccccc2)c(=O)[nH]c1C,50000,
Cc1nc(O)c(CCc2nc3ccccc3o2)cc1N(C)C,1850,
CCc1cc(CCc2ccc3ccccc3c2)c(=O)[nH]c1C,8400,
CCc1cc(SCc2nc3c(Cl)ccc(Cl)c3o2)c(=O)[nH]c1C,11,half-life [5]: 34 min
Cc1cc(CCc2nc3ccccc3o2)c(O)nc1C,170,
CCc1cc(NCC(=O)Nc2ccccc2O)c(O)nc1C,,IC50 [6]: not characterized
Cc1[nH]c(=O)c(CCc2nc3ccccc3o2)cc1C(N)=O,41500,
CCC1=C(C)NC(N)C(CCc2nc3ccccc3o2)=C1 (stereo not drawn),100000,
Cc1nc(O)c(CCc2nc3ccccc3o2)cc1C#N,310,

Structure (SMILES),IC50 [1] [nM],further results
CCc1cc(NCc2nc3ccccc3o2)c(O)nc1C,,half-life [5]: 35 min; IC95 [2]: 800 nM
CCc1cc(CCc2cc3cnccc3o2)c(O)nc1C,13500,
CCc1cc(CCc2nc3c(F)ccc(F)c3o2)c(S)nc1C,,IC95 [2]: 200 nM
CCc1cc(OCc2nc3c(Cl)ccc(Cl)c3o2)c(=O)[nH]c1C,88,half-life [5]: 11 min
CCc1cc(OCC(=O)Nc2ccccc2O)c(O)nc1C,,IC50 [6]: not characterized
CCc1cc(CCc2nc3cccc(Cl)c3o2)c(S)nc1C,,IC95 [2]: 200 nM
CCc1cc(CCc2nc3c(C)ccc(C)c3o2)c(S)nc1C,,IC95 [2]: 200 nM
CCc1cc(CCc2nc3cccc(F)c3o2)c(S)nc1C,,IC95 [2]: 200 nM
CCc1cc(CCc2nc3c(F)cccc3o2)c(=S)[nH]c1C,13,
CCc1cc(CCc2nc3c(C)ccc(C)c3o2)c(=O)[nH]c1C,28,
CCc1cc(SCc2nc3c(Cl)ccc(Cl)c3o2)c(O)nc1C,,IC95 [2]: 50 nM
CCc1cc(OCc2nc3ccccc3o2)c(=O)[nH]c1C,191,half-life [5]: 12 min
CCc1cc(CCc2nc3c(Cl)cccc3o2)c(S)nc1C,30,
CCc1cc(CCC2=NC3CCCCC3O2)c(=O)[nH]c1C (stereo not drawn),58,
CCc1cc(CCc2nc3c(Cl)ccc(Cl)c3o2)c(=O)[nH]c1C,14,
CCc1cc(CCC(=O)Nc2c(O)cc(Cl)cc2Cl)c(O)nc1C,> 300000,
CCc1cc(CCc2nc3ccccc3o2)c(O)nc1C,23,half-life [5]: 218 min; IC95 [2]: 100 nM; Unbound [3]: 4%; Kd [4]: 21.6 µM
CCc1cc(CCc2nc3c(F)cccc3o2)c(O)nc1C,15,IC95 [2]: 50 nM; Unbound [3]: 4%; Kd [4]: 24 µM
CCCc1cc(CCc2nc3c(Cl)ccc(Cl)c3o2)c(=O)[nH]c1C,34,
CCc1cc(CCc2nc3cccc(F)c3o2)c(=S)[nH]c1C,43,
CCc1cc(/C=C\c2nc3ccccc3o2)c(=O)[nH]c1C,3000,
CCc1cc(CCc2ccccn2)c(O)nc1C,260000,
CCc1cc(CCc2nc3cccc(Cl)c3o2)c(=S)[nH]c1C,29,

Structure (SMILES),IC50 [1] [nM],further results
CCc1c[nH]c(=O)c(CCc2nc3ccccc3o2)c1,177,
CCc1cc(CCc2nc3cccc(F)c3o2)c(O)nc1C,37,Unbound [3]: 1.4%; Kd [4]: 8.16 µM
CCc1cc(CNc2nc3ccccc3o2)c(O)nc1C,1250,IC95 [2]: 10000 nM
Cc1nc(O)c(CCc2nc3ccccc3o2)cc1-c1ccccc1,1100,
CCc1cc(CCc2nc3c(Cl)ccc(Cl)c3o2)c(S)nc1C,30,IC95 [2]: 100 nM
CCc1cc(CCC(=O)Nc2ccccc2O)c(=O)[nH]c1C,5400,
CCc1cc(CCc2nc3ccc(C)cc3o2)c(=O)[nH]c1C,172,
CCCc1cc(CCc2nc3ccccc3o2)c(O)nc1C,83,
CCc1cc(Cc2nc3ccccc3o2)c(O)nc1C,45000,
CCc1cc(CCc2nc3c(C)cccc3o2)c(=O)[nH]c1C,33,
CCc1cc(CCc2nc3c(C)cccc3o2)c(O)nc1C,,IC95 [2]: 100 nM; Unbound [3]: 0.4%; Kd [4]: 2.45 µM
CCc1cc(CCc2nc3c(F)cccc3o2)c(S)nc1C,,IC95 [2]: 100 nM
CCc1cc(CCc2nc3cc(F)ccc3o2)c(=O)[nH]c1C,1700,
CCc1cc(CCc2ncc(-c3ccccc3)o2)c(O)nc1C,385,
CCc1cc(CCc2nc3c(C)ccc(C)c3o2)c(O)nc1C,,IC95 [2]: 300 nM; Unbound [3]: 0.2%; Kd [4]: 1.21 µM
CCc1cc(CCc2nc3ccccc3o2)c(S)nc1C,24,IC95 [2]: 200 nM
CCc1cc(NCC(=O)Nc2c(O)cc(Cl)cc2Cl)c(O)nc1C,> 300000,
Cc1nc(O)c(CCc2nc3ccccc3o2)cc1CO,3400,
CCc1cc(CCc2nc3c(Cl)ccc(Cl)c3o2)c(O)nc1C,,IC95 [2]: 50 nM; Unbound [3]: 0.1%; Kd [4]: 0.76 µM
CCc1cc(CCc2nc3c(F)ccc(F)c3o2)c(=S)[nH]c1C,15,
CCc1cc(CCc2nc3c(C)ccc(C)c3o2)c(=S)[nH]c1C,52,
CCc1cc(NCc2nc3c(Cl)ccc(Cl)c3o2)c(O)nc1C [L-697661],20,half-life [5]: 17 min; IC95 [2]: 100 nM; Unbound [3]: 0.4%
CCc1cc(S(=O)(=O)Cc2nc3c(Cl)ccc(Cl)c3o2)c(O)nc1C,205,
